The text below walks through data of ChEMBL document CHEMBL1155043, “Complexation of the anti-Trypanosoma cruzi drug benznidazole improves solubility and efficacy” (J Med Chem, 2008).

The subject of series [1] is Trypanosoma cruzi. Kind of series: Antitrypanosomal activity against bloodstream trypomastigote of Trypanosoma cruzi Y assessed as number of motile forms after 1 hr by hemocytometer. The series is classed as functional, organism-based. Put shortly: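 Bloodstream trypomastigotes (Y strain) taken from mice at peak parasitemia, resuspended to 1.0 × 10^6/mL. Triplicate wells with compound in PBS at 0.1, 0.25, 0.5 and 1.0 mM, 37 °C, 5% CO2, 1 h. Motile forms counted by hemocytometer; % trypanocidal activity = [1 - (LDt/LCt)] × 100 against untreated wells.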

For another series, the system named is V79. In words: Cytotoxicity against chinese hamster V79 cells. The series is classed as cell-based. The settings on record: Cricetulus griseus.
Series [2] relates to Trypanosoma cruzi. Kind of series: Antiproliferative activity against Trypanosoma cruzi Y epimastigotes assessed as number of motile forms at 0.1 mM after 1 hr by hemocytometer. It counts as functional. The settings on record: read-out: GI. Put shortly: (§1)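 Y strain epimastigotes grown in Schneider's medium with 20% fetal calf serum, taken in exponential phase, PBS-washed, resuspended to 2.0 × 10^6/mL. Plated in triplicate with compound diluted in PBS, incubated at 37 °C, 5% CO2. Motile forms counted by hemocytometer; % growth inhibition = {1 - [(LDt - LDt0)/(LCt - LCt0)]} × 100 against untreated wells.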

For series [3], the system named is Trypanosoma cruzi. In words: Antiproliferative activity against Trypanosoma cruzi Y epimastigotes assessed as number of motile forms at 0.5 mM after 1 hr by hemocytometer. It counts as functional. Particulars: read-out: GI. In outline: as §1
The test system of series [4] is Trypanosoma cruzi. Kind of series: Antiproliferative activity against Trypanosoma cruzi Y epimastigotes assessed as number of motile forms at 1 mM after 1 hr by hemocytometer. It counts as functional. The settings on record: read-out: GI. Put shortly:
as §1

The test system of series [5] is Trypanosoma cruzi. Kind of series: Antiproliferative activity against Trypanosoma cruzi Y epimastigotes assessed as number of motile forms at 0.1 mM after 4 hrs by hemocytometer. Particulars: read-out: GI. It counts as functional. In outline:
as §1

Series [6] deals with Trypanosoma cruzi. In words: Antiproliferative activity against Trypanosoma cruzi Y epimastigotes assessed as number of motile forms at 0.5 mM after 4 hrs by hemocytometer. It counts as functional. Particulars: read-out: GI. Put shortly:
as §1

In series [7] the test system is Trypanosoma cruzi. In words: Antiproliferative activity against Trypanosoma cruzi Y epimastigotes assessed as number of motile forms at 1 mM after 4 hrs by hemocytometer. The series is classed as functional. The settings on record: read-out: GI. In outline: as §1
Series [8] deals with Trypanosoma cruzi. Kind of series: Antiproliferative activity against Trypanosoma cruzi Y epimastigotes assessed as number of motile forms at 0.1 mM after 24 hrs by hemocytometer. The series is classed as functional. The settings on record: read-out: GI. Put shortly:
as §1

The test system of series [9] is Trypanosoma cruzi. Kind of series: Antiproliferative activity against Trypanosoma cruzi Y epimastigotes assessed as number of motile forms at 0.5 mM after 24 hrs by hemocytometer. The series is classed as functional. The settings on record: read-out: GI. In outline: as §1
The test system of series [10] is Trypanosoma cruzi. Kind of series: Antiproliferative activity against Trypanosoma cruzi Y epimastigotes assessed as number of motile forms at 1 mM after 24 hrs by hemocytometer. It counts as functional. The settings on record: read-out: GI. In outline:
as §1

Series [11] has as its system Trypanosoma cruzi. Kind of series: Antitrypanosomal activity against Trypanosoma cruzi Y epimastigotes assessed as number of motile forms after 24 hrs by hemocytometer. It counts as functional, organism-based. In outline: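 Y strain epimastigotes in Schneider's medium with 20% FCS, exponential phase, PBS-washed, 2.0 × 10^6/mL. Triplicate wells with compound in PBS at 0.1, 0.25, 0.5 and 1.0 mM, 37 °C, 5% CO2, 24 h. Motile forms counted by hemocytometer; IC50 taken as 50% antiproliferative activity. Mean ± SEM, n = 3.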

In series [12] the test system is Trypanosoma cruzi. In words: Antitrypanosomal activity against Trypanosoma cruzi Y infected in Swiss mouse assessed as survivality at 100 nmol/kg, ip after 15 consecutive days. The series is classed as functional, organism-based. In outline:
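Female Swiss mice, 5-6 weeks old, groups of six, infected ip with 1.0 × 10^3 Y strain bloodstream trypomastigotes. Treated ip in 100 µL PBS daily for 15 consecutive days. Controls were untreated or PBS-only infected mice. Survival followed up to 120 days.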

Series [13] concerns Trypanosoma cruzi. Kind of series: Antitrypanosomal activity against Trypanosoma cruzi Y infected in Swiss mouse assessed as decrease in parasitemia at 385 umol/kg, po after 15 consecutive days. The series is classed as functional, organism-based.
For series [14], the system named is Trypanosoma cruzi. Kind of series: Antitrypanosomal activity against Trypanosoma cruzi Y infected in Swiss mouse assessed as survivality at 385 umol/kg, po for 1 day after 15 days. It counts as functional. Put shortly: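 Female Swiss mice, 5-6 weeks old, infected intraperitoneally with 1.0 × 10^3 Y-strain bloodstream trypomastigotes. A single oral dose in PBS was given only on the first day after infection. Groups of six, with infected controls. Survival was followed, and parasitemia was counted as motile trypomastigotes in 5 µL tail blood.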

Series [15] can be described thus: Aqueous solubility at pH 6.5. It counts as physicochemical. Put shortly: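 Solubility measured in a bio-relevant medium simulating fasted proximal small intestine: 3 mM sodium taurocholate, 0.75 mM lecithin, KH2PO4, KCl, pH 6.5, 37 °C. Excess compound stirred 24 h in 5 mL, filtered through 0.45 µm, diluted, and quantified by UV-vis at 323 nm (ε = 4.5 × 10^3 M-1 cm-1), in triplicate.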

Series [16] concerns Trypanosoma cruzi. Kind of series: Antitrypanosomal activity against Trypanosoma cruzi Y infected in Swiss mouse assessed as survivality at 385 umol/kg, po after 15 consecutive days. It counts as functional. Put shortly: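 Female Swiss mice, 5-6 weeks old, infected intraperitoneally with 1.0 × 10^3 Y-strain bloodstream trypomastigotes from an infected mouse. Oral dosing once daily in PBS for 15 consecutive days. Groups of six; untreated or PBS-only infected controls. Parasitemia counted as motile trypomastigotes in 5 µL tail blood, and survival of the treated animals recorded.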

Each structure is given as a SMILES string. ≈ marks a conversion by molar mass, not a printed value. Calls of active or inactive are those of the source. No cut-off for these calls is given here.

One may read the IC50 as the concentration that gives 50% inhibition. Broadly, the solubility is how much of the substance goes into solution per volume. A lower solubility goes with a poorly soluble substance. Consider `O=C(Cn1ccnc1[N+](=O)[O-])NCc1ccccc1` [BENZNIDAZOLE], for which the IC50 is over 1000 µM in the series with Trypanosoma cruzi [1], 2000 µM in the series on V79 and over 1000 µM with Trypanosoma cruzi [11]. For the same molecule, the inhibition of growth at 100 µM was determined as 0% with Trypanosoma cruzi [2], 11% with Trypanosoma cruzi [5] and 15% with Trypanosoma cruzi [8]. Further, the inhibition of growth at 500 µM in the series on Trypanosoma cruzi [3] was found to be 0%; in the series with Trypanosoma cruzi [6] it was 15%; in the series on Trypanosoma cruzi [9] it was 26%. Further, the inhibition of growth at 1000 µM in the series on Trypanosoma cruzi [4] turned out to be 7%; with Trypanosoma cruzi [7] it was 24%; in the series on Trypanosoma cruzi [10] it was 31%. Besides, the result in the series on Trypanosoma cruzi [12] was inactive. In the series on Trypanosoma cruzi [13], the result was Active. Moreover, the survival at 385 µmol/kg came out at 20% in the series with Trypanosoma cruzi [14] and 100% in the series on Trypanosoma cruzi [16]. This molecule registered a solubility in series [15] of 400 µg/mL (≈ 1540 µM).
